S100A4 inh HTS: inhibitors of human S100A4 binding to myosin IIA peptide; P26447; S100A4/TAMRA-MyoIIA peptide fluorescence polarization; inhibition, % at 10.7 µM; actives 0.14% (n = 360,000);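 active means mean inhibition of at least 70% across replicates, with every replicate also reaching that level; inconclusive means mean inhibition reaches 70% but some replicates fall short; inactive means mean inhibition below 70%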
Target sequence (P26447 whole entry, looked up): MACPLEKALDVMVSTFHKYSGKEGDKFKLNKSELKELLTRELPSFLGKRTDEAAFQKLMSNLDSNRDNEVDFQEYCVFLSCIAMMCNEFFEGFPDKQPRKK
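Test system: S100A4 monomer protein. Medium: HEPES buffer with Ca2+, pH 7.2. Reagent: fluorescent myosin IIA peptide, 5 nM. Compound dosing: single-point compound testing. Timing: 5 min between mix addition and reading. Benchmarks: DMSO neutral and TFP positive wells.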
E-selectin induc: induces E-selectin expression in human endothelial cells; HUVEC E-selectin immunofluorescence imaging; normalized: neutral wells 0, TNF-alpha wells 100; activation, % at 7.58 µM; actives 0.37% (n = 260,000);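 active means mean E-selectin-positive cell signal at least 10% of the positive control, reached in at least 60% of replicates, without over 20% cell loss; inconclusive means no rule given, readout overlaps actives, possibly toxicity-flagged; inactive means the rest, including those meeting only one limit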
Target sequence (P16581 whole entry, looked up): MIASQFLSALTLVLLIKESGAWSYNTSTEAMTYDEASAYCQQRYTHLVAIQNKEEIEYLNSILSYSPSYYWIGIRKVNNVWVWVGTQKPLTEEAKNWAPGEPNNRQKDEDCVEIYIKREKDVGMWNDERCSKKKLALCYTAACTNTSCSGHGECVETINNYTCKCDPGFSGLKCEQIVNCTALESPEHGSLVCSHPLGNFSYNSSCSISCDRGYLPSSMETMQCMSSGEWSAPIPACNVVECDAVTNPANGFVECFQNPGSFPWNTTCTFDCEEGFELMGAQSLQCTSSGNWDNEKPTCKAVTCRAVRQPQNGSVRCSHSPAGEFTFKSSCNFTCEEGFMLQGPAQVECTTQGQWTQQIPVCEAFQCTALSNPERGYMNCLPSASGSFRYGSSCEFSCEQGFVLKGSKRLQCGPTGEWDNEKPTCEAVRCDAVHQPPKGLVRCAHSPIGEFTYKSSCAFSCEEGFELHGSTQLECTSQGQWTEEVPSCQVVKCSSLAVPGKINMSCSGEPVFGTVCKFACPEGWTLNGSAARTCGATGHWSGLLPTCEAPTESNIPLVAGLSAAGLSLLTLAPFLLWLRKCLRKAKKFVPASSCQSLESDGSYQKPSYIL
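System: HUVEC / Compound: single concentration / Signal: immunofluorescence imaging / Read-out: percent E-selectin-positive cells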
DENV2 CPE: inhibitors of DENV2 cytopathic effect. DENV2-infected cells, cytopathic effect rescue, plate reader. CPE inhibition, % at 9.99 µM. actives 1.7% (n = 350,000). AID 651640; in the data active means CPE inhibition above about 20%, passing the limit was not always enough; inconclusive means no clear call, values can overlap the other calls; tested in BHK-21 cells;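 further: 0% = median of neutral control wells and 100% = median of positive control wells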
Xi reactivation: activators of X-chromosome reactivation in mouse fibroblasts; AID 743238; activation, % at 7.58 µM; XiGFP mouse fibroblasts, % GFP-positive cells imaging, 3 d; cells co-treated with 5-aza-dC sensitizer; scaled so ellipticine positive control = 100%; actives 0.055% (n = 360,000);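 active means mean normalized replicate activation at least 10% and every replicate at or above 10%; inconclusive means only one of the two criteria met; inactive means mean below 10% and not all replicates reach 10%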;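 further: 0% = median of on-plate neutral control wells and 100% = ellipticine 6 µM median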
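System: XiGFP fibroblasts, SV40-immortalized. Medium: DMEM plus 5-aza-dC sensitizer. Doses: single point. Timing: 3 d treatment, 15 min room-temperature fixation. Control set: ellipticine 6 µM.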
* = called active by the depositor; ? = inconclusive; · = no result shown. This is a sample that favours compounds with a hit; in the whole collection about 2% have one here.

SMILES	S100A4 inh HTS	E-selectin induc	DENV2 CPE	Xi reactivation
O=C(C[C@H]1C[C@@H]2c3cc(NC(=O)C4CCC4)ccc3O[C@@H]2[C@H](CO)O1)NCc1ccccc1	6.0	-0.6	22.7*	0.1
Cc1noc(C)c1S(=O)(=O)N(C)C[C@H]1OCCCC[C@@H](C)Oc2ccc(NC(=O)Nc3ccc4c(c3)OCO4)cc2C(=O)N([C@@H](C)CO)C[C@H]1C	·	0.0	86.5*	0.4
CC(O)Cc1cn([C@@H](CCCCN)C(=O)N2CCNCC2)nn1 (stereo partly drawn)	-0.7	·	24.8*	0.0
O=C(Cc1ccccn1)c1ccccc1	-2.8	0.0	49.6*	0.2
Cc1ccc(S(=O)(=O)N2CC[C@@H]3[C@H]2c2cc(C#Cc4ccc(F)cc4)ccc2N[C@@H]3CO)cc1	-0.1	-0.2	29.0*	0.0
CCOC(=O)c1ccc(N(C(=O)c2ccco2)C(C(=O)NC2CCCCC2)c2ccncc2)cc1 (stereo not drawn)	7.5	35.3*	0.7	0.4
COCC(=O)Nc1ccc2c(c1)[C@H]1C[C@@H](CC(=O)O)O[C@@H](CO)[C@H]1O2	-6.0	0.0	42.6*	0.5
CC1CN(C2=CC(=O)CCC2)CC(C)O1 (stereo not drawn)	0.9	-0.2	21.2*	0.3
CCOC(=O)CN(Cc1sccc1C)C(=O)Nc1cccc(OC)c1	-0.1	·	-8.7	0.0
COc1ccc(S(=O)(=O)Nc2ccc3c(c2)CC(=O)N([C@H](C)CO)C[C@H](C)[C@H](CN(C)C(=O)NC(C)C)O3)cc1	9.6	-2.0	64.4*	-1.4
CC(=O)NC(c1cccc(F)c1)c1nc(-c2ccc(N(C)C)cc2)cs1 (stereo not drawn)	7.3	0.1	26.4*	-0.1
Cc1ccc2nc3c(cc(C(=O)NCCc4ccccc4)c(=N)n3CCCN3CCOCC3)c(=O)n2c1	-22.1	·	1.0	·
OC(c1nc2ccccc2[nH]1)C(O)c1nc2ccccc2[nH]1 (stereo not drawn)	1.9	·	-5.5	0.2
Cc1ccc(C)c(N2CCN(C(=O)CCc3nc(-c4ccccc4)no3)CC2)c1	-13.0	-0.1	20.3*	-0.1
Cc1ccc(S(=O)(=O)N(C)C[C@H]2OCCCC[C@@H](C)Oc3ccc(NS(C)(=O)=O)cc3C(=O)N([C@@H](C)CO)C[C@H]2C)cc1	-0.6	-0.2	9.3	0.2
CC(C)C#Cc1ccc([C@@H]2[C@@H](C#N)N(C(=O)C3CCC3)[C@@H]2CO)cc1	-7.1	0.5	-9.9	0.1
CCCn1c(N)c(C(=O)CN(C)CC(=O)Nc2cc(C)ccc2C)c(=O)[nH]c1=O	-3.6	0.2	51.1*	0.0
CC(C)N1CCc2c(sc(NC(=O)c3ccc(C(=O)c4ccccc4)cc3)c2C(N)=O)C1	-3.1	0.0	14.4	2.0
Cc1cc(NS(=O)(=O)c2ccc(NC(=O)CNS(=O)(=O)c3ccccc3)cc2)nc(C)n1	-1.6	-0.2	-1.1	0.0
CNc1ccccc1C(C)(C)c1cc(-c2cccc([N+](=O)[O-])c2)no1	0.9	·	5.5	0.0
COC(=O)C[C@@H]1C[C@@H]2c3cc(NC(=O)CC4CC4)ccc3O[C@@H]2[C@H](CO)O1	-23.9	0.3	6.4	0.1
CNCCCOc1ccc(C)cc1OC	6.8	·	-6.0	0.0
COc1ccc2c3c(n(C)c2c1)[C@H](CO)N(C)CC31CCN(C(=O)CN2CCOCC2)CC1	-5.4	-0.3	52.9*	0.0
O=C(C[C@@H]1CC[C@H]2[C@@H](COC[C@@H](O)CN2C(=O)c2ccc3c(c2)OCO3)O1)NCCN1CCCCC1	-12.3	-0.1	5.7	0.4
C[C@@H]1CCCCO[C@@H](CN(C)C(=O)Nc2ccc(C(F)(F)F)cc2)[C@H](C)CN([C@H](C)CO)C(=O)c2cc(NS(=O)(=O)c3ccccc3)ccc2O1	-55.4	0.0	38.4*	0.5
SMILES	S100A4 inh HTS	E-selectin induc	DENV2 CPE	Xi reactivation
COc1ccc(C2C(C(N)=O)=C(C)Nc3nc(CCCO)nn32)cc1 (stereo not drawn)	-15.3	-0.1	3.4	0.1
COc1ccccc1-c1ccccc1[C@H]1[C@H](C#N)N(C(=O)C2CCC2)[C@H]1CO	-5.5	-0.2	50.0*	0.0
COc1cc(OC)cc(C(=O)NCCC(c2ccccc2)c2ccccc2)c1	-7.0	·	44.7*	0.0
O=C(NCC(c1ccco1)N1CCN(c2ccc(F)cc2)CC1)c1ccc2c(c1)OCO2 (stereo not drawn)	0.7	·	0.6	0.1
O=C(Nc1ccc2c(c1)C(N1CCOCC1)c1ccccc1-2)C(F)(F)F (stereo not drawn)	-2.5	0.5	5.7	0.2
CCCCNC(=O)c1ccc(NS(=O)(=O)c2ccc3[nH]c(=O)[nH]c3c2)cc1	-0.8	-0.4	22.7*	0.1
Cc1noc(C)c1S(=O)(=O)Nc1cccc2c1O[C@H](CN(C)C(=O)NC(C)C)[C@H](C)CN([C@@H](C)CO)C2=O	-4.8	-0.1	87.8*	0.0
CCOC(=O)CCn1cc(F)c(=O)[nH]c1=O	-4.6	·	-2.1	0.3
COC(=O)c1oc(-c2ccccc2)nc1C	6.2	·	·	-0.2
CCN(C[C@H]1N[C@@](Cc2ccccc2)(C(=O)OC)[C@H]2C(=O)N(C)C(=O)[C@@H]12)S(=O)(=O)c1ccc(C(F)(F)F)cc1	-5.4	·	0.3	-0.1
CCCNC(=O)C[C@H]1CC[C@@H]2[C@@H](COc3ccc(NC(=O)Cc4cccs4)cc3C(=O)N2C)O1	·	0.1	3.8	0.2
C[C@@H]1CCCCO[C@@H](CN(C)C(=O)Cc2ccccc2)[C@H](C)CN([C@@H](C)CO)C(=O)c2cc(NC(=O)Cc3ccccc3)ccc2O1	126.4*	-0.2	0.0	-0.1
COc1ccc2c3c(n(C)c2c1)[C@H](CO)N(Cc1ccc(F)cc1)CC31CN(CC2CC2)C1	-7.0	0.8	-1.0	0.2
COc1cccc(NC(=O)N[C@H]2C=C[C@H](CC(=O)NCc3ccccn3)O[C@H]2CO)c1	-2.5	0.8	29.1*	0.1
